# Experimental data gathered from unrelated publications.
# Lines come from different studies, so protocols differ.
# ALK: ALK tyrosine kinase receptor (ALK, Homo sapiens, UniProt Q9UM73)
# ALK L1196M: ALK tyrosine kinase receptor (ALK, Homo sapiens, UniProt Q9UM73, L1196M)
# ALK C1156Y: ALK tyrosine kinase receptor (ALK, Homo sapiens, UniProt Q9UM73, C1156Y)
Compound,target,assay,conditions,endpoint,value
CCN(CC)CCNC(=O)c1c(C)[nH]c(/C=C2\C(=O)Nc3ccc(F)cc32)c1C,ALK,"enzyme activity, inhibitor",0.1 µM,remaining activity,73%
Cc1cc(NC(=O)c2cccc3cc(-c4cccc5[nH]nc(N)c45)ccc23)ccc1F,ALK,"enzyme activity, inhibitor",0.1 µM,activity vs control,140%
CS(=O)(=O)Nc1cccc(-c2csc(NC(=O)CSc3nc4nccnc4c(=O)n3CCc3ccccc3)n2)c1,ALK,"enzyme activity, inhibitor",10 µM,inhibition,9%
CCCCN(CCCC)C(=O)CN1C[C@H](c2cc(OC)c3c(c2)OCO3)[C@@H](C(=O)O)[C@@H]1CC(C)(C)CCC,ALK L1196M,"cell-free assay, competition with immobilised ligand",1 µM,remaining binding,100%
Oc1ccc(-c2nc(-c3ccncc3)c(-c3ccc(F)cc3)[nH]2)cc1,ALK,cell-free assay,0.5 µM,remaining signal,104%
COc1ccnn2ncc(-c3ccnc(N(C)C)n3)c12,ALK C1156Y,binding,1 µM,remaining binding,100%
CN(C)c1ncnc(-c2ccc3nc(Nc4cc(CN5CCN(C(=O)CC(F)(F)F)CC5)ccn4)[nH]c3c2)c1Cl,ALK L1196M,"cell-free assay, competition with immobilised ligand",1 µM,remaining binding,79%
Nc1ncnc2occ(-c3ccc(NC(=O)Nc4cc(C(F)(F)F)ccc4F)cc3)c12,ALK L1196M,cell-free assay,20 µM,remaining signal,1.8%
O=C1NC(=O)c2cc(Nc3ccc(F)cc3)c(Nc3ccc(F)cc3)cc21,ALK,cell-free assay,0.5 µM,remaining signal,92.6%
COc1cc(-c2cn(C3CCc4c(F)cccc4N(CC(F)(F)F)C3=O)nn2)ccc1-n1cnc(C)c1 (centres unmarked),ALK L1196M,"cell-free assay, competition with immobilised ligand",1 µM,remaining binding,100%
CNCc1ccc(-c2cc(-c3nc(-c4ccc(S(=O)(=O)C(C)C)cc4)cnc3N)on2)cc1,ALK,"enzyme activity, inhibitor",0.4 µM,inhibition,2%
O=C(NCc1ncc(C(F)(F)F)cc1Cl)c1ccc2c(c1)C1(CCS(=O)(=O)CC1)[C@H](C1CC1)N2S(=O)(=O)c1ccc(F)cc1,ALK,"cell-free assay, competition with immobilised ligand",1 µM,remaining binding,98%
CN(CCCC(F)(F)F)c1nccc(-c2cnn3ncccc23)n1,ALK L1196M,binding,1 µM,remaining binding,100%
CN1CC(Oc2cnc(C#N)cc2-c2ccn3nc(NC(=O)C4CC4)cc3c2)C1,ALK,"enzyme activity, inhibitor",1 µM,inhibition,0%
C=CC(=O)Nc1cc(Nc2nccc(Nc3cc(Cl)c(F)cc3C(C)(C)O)n2)c(OC)cc1N1CC[C@@H](N(C)C)C1,ALK,"enzyme activity, inhibitor",1 µM,inhibition,86%
CCCOc1ccc(OC)c(F)c1C(=O)c1ccc(C(=O)N[C@@H]2CNC[C@H]2NC(=O)c2ccc3[nH]ncc3c2)cc1,ALK,"enzyme activity, inhibitor",10 µM,remaining activity,47%
C[C@@H]1CCN(c2nccc(-c3cnn4ncccc34)n2)C1,ALK,binding,1 µM,remaining binding,81%
Cc1ccc(Nc2nccc(N(C)c3ccc4c(C)n(C)nc4c3)n2)cc1S(N)(=O)=O,ALK,"enzyme activity, inhibitor",10 µM,inhibition,79%
CNC(=O)Nc1ccc2c(c1)[C@@]1(CC2)OC(=O)N(CC(=O)N(Cc2ccc(F)cc2)[C@@H](C)C(F)(F)F)C1=O,ALK,"cell-free assay, competition with immobilised ligand",1 µM,remaining binding,77%
CNC(=O)c1cc(Oc2ccc(NC(=O)Nc3ccc(Cl)c(C(F)(F)F)c3)cc2)ccn1,ALK,"enzyme activity, inhibitor",10 µM,inhibition,45%
N[C@H]1CCN(c2nccc(-c3cnn4ncccc34)n2)C1,ALK,binding,1 µM,remaining binding,85%
COc1cc2ncnc(Nc3ccc(Oc4ccccc4)c(C)c3C)c2cc1OC,ALK,"enzyme activity, inhibitor",1 µM,inhibition,-3%
Cc1ccc(C(=O)NCc2ccsc2)cc1C#Cc1cn(C(C)C)c2ncnc(N)c12,ALK,"enzyme activity, inhibitor",1 µM,activity vs control,103%
CC(C)(O)[C@H]1CC[C@H](Nc2ccc3ncc(-c4cccc(C(F)(F)F)c4)n3n2)CC1,ALK,"enzyme activity, inhibitor",1 µM,remaining activity,57%
COc1ccc2c(c1)O[C@@H](c1ccc(OC)c(OC)c1)C[C@H]2NC(=O)C1(c2ccc3c(c2)OC(F)(F)O3)CC1,ALK,"cell-free assay, competition with immobilised ligand",1 µM,remaining binding,100%
Cc1[nH]c(/C=C2\C(=O)Nc3ccc(F)cc32)c(C)c1C(=O)N[C@H]1CCN(C(=O)N(C)C)C1,ALK,"enzyme activity, inhibitor",0.1 µM,remaining activity,109%
Cc1ccc(NC(=O)c2ccc(CN3CCN(C)CC3)cc2)cc1Nc1nc(-c2cccnc2)cs1,ALK,cell-free assay,0.5 µM,remaining signal,103%
N#CC1(c2ccccn2)CCN(Cc2cc(C(=O)N3CCCC3)c(=O)n3ccccc23)CC1,ALK,"cell-free assay, competition with immobilised ligand",1 µM,remaining binding,100%
c1cnn2ncc(-c3ccnc(N4CCC45COC5)n3)c2c1,ALK,binding,1 µM,remaining binding,78%
Cc1sc(C(=O)NC2COC2)cc1-n1cc(NC(=O)Nc2c(F)cccc2Cl)cn1,ALK,"enzyme activity, inhibitor",10 µM,remaining activity,100%
CN(c1nccc(-c2cnn3ncccc23)n1)C1CC1,ALK,binding,1 µM,remaining binding,100%
O=C(Nc1cnn(-c2csc(C(=O)NC3COC3)c2)c1)Nc1ccccc1Cl,ALK,"enzyme activity, inhibitor",5 µM,remaining activity,101%
Cc1ccc(C(=O)Nc2ccc(CN3CCN(C)CC3)c(C(F)(F)F)c2)cc1C#Cc1cnc2cccnn12,ALK,cell-free assay,23.5 nM,remaining signal,81%
CC/C(=N\NC(=O)NCc1cccc(O)c1)c1ccc(O)c(C)c1O,"ALK tyrosine kinase receptor (ALK, Homo sapiens, UniProt Q9UM73, F1174L)","enzyme activity, inhibitor",0.1 µM,inhibition,-0.9%
CCCS(=O)(=O)Nc1ccc(F)c(C(=O)c2c[nH]c3ncc(-c4ccc(Cl)cc4)cc23)c1F,ALK,"enzyme activity, inhibitor",1 µM,inhibition,< 10%
CNCc1ccccc1-c1csc([C@H](C)Nc2nc(C)nc3cc(OC)c(OC)cc23)c1,ALK C1156Y,"cell-free assay, competition with immobilised ligand",1 µM,remaining binding,100%
CN(C)c1ncc(F)c(-c2cnn3ncccc23)n1,ALK,binding,1 µM,remaining binding,90%
Cc1ccc(NC(=O)c2ccc(C)c(C(F)(F)F)c2)cc1C#Cc1nn(C2CCC(O)CC2)c2ncnc(N)c12 (centres unmarked),ALK,cell-free assay,10 µM,remaining signal,92%
